The test system of series [1] is Hepatocyte. Kind of series: Prodrug conversion in human hepatocytes assessed as 2'-deoxy-2'-spirooxetane uridine triphosphate formation in presence of pan-CYP inhibitor 1-ABT by LC-MS/MS analysis. The class given is ADME, cell-based.
A further series concerns the target CYP3A4 (Homo sapiens, UniProt P08684). Kind of series: Drug metabolism in baculovirus infected insect cell microsomes expressing human CYP3A4 assessed as CYP3A4-mediated half life at 22.7 uM. It is filed as ADME. The method, boiled down:
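Incubation at 22.7 µM with human CYP3A4 supersomes. Intrinsic clearance (µL/min.pmol P450) and half-life (min) were determined.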

The subject of series [2] is Liver. The series can be described thus: Tlast in dog liver at 50 mg/kg, po. The note with it: in vivo. The class given is ADME, organism-based, Canis lupus familiaris. The method, boiled down:
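Single oral dose of 50 mg/kg formulated in 20% HP-β-cyclodextrin. Prodrug and its triphosphate were measured in plasma and liver (ng/mL or ng/g) over time, and Cmax, tmax, AUC, tlast and t1/2 were derived. For some analytes, data from two independent studies are reported.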

For series [3], the system named is Hepatocyte. The series can be described thus: Drug metabolism in human hepatocytes assessed as ((4R,5R,7R,8R)-5-(2,4-dioxo-3,4-dihydropyrimidin-1(2H)-yl)-8-hydroxy-1,6-dioxaspiro[3.4]octan-7-yl)methyl dihydrogen phosphate formation in presence of PDE5 inhibitor sildenafil by LC-MS/MS analysis. It is filed as ADME, cell-based.
Series [4] deals with Liver. Kind of series: AUC (0 to infinity) in rat liver assessed as 2'-deoxy-2'-spirooxetane uridine triphosphate at 50 mg/kg, po. The note with it: in vivo. The class given is ADME, organism-based. Set-up: dose 50 mg/kg, time infinity, route oral. The method in brief:
(§1)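 Oral dose 50 mg/kg, formulated in 20% HP-β-cyclodextrin. Prodrug and triphosphate were measured in plasma and liver (ng/mL or ng/g). Parameters derived were Cmax, tmax, AUC0-last, AUC0-inf and t1/2. Some prodrug data come from two independent studies.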

The test system of series [5] is Hepatocyte. Kind of series: Prodrug conversion in human hepatocytes assessed as 2'-deoxy-2'-spirooxetane uridine triphosphate formation in presence of pan-PDE inhibitor ibudilast by LC-MS/MS analysis. The class given is ADME, cell-based.
Series [6] has as its system Hepatocyte. The series can be described thus: Prodrug conversion in rat cryopreserved hepatocytes assessed as 2'-deoxy-2'-spirooxetane uridine triphosphate level per million cells at 10 uM after 24 hrs by LC-MS/MS analysis. The class given is ADME, cell-based. The method in brief:
(§2)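 Plated cryopreserved hepatocytes (study B) incubated with 10 µM unlabeled prodrug for 2, 8 or 24 h. Triphosphate measured in cell lysates and expressed as pmol/million hepatocytes. Quantification limit 2 ng/10^6 cells.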

The test system of series [7] is Liver. Kind of series: Cmax in mouse liver assessed as 2'-deoxy-2'-spirooxetane uridine triphosphate at 50 mg/kg, po. The class given is ADME, organism-based. The arrangement: dose 50 mg/kg, route oral. The note with it: in vivo.
Series [8] in a line: AUC (0 to infinity) in dog plasma at 50 mg/kg, po. The arrangement: dose 50 mg/kg, time infinity, route oral. It is filed as ADME, organism-based, Canis lupus familiaris. The method, boiled down: as §1
Series [9] deals with Hepatocyte. The series can be described thus: Prodrug conversion in human cryopreserved hepatocytes assessed as 2'-deoxy-2'-spirooxetane uridine triphosphate level per million cells at 10 uM after 24 hrs by LC-MS/MS analysis. It is filed as ADME, cell-based. The method in brief:
as §2

Series [10] has as its system Hepatitis C virus. The series can be described thus: Antiviral activity against HCV genotype 3a infected in homozygous cDNA-uPA chimeric SCID mouse bearing humanized hepatocytes assessed as reduction in HCV RNA level in serum administered through oral gavage twice daily daily for 7 days by RT-PCR method. The note with it: Hepacivirus hominis, Hepatocyte. It is filed as functional, organism-based. The method in brief: (§3)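 Male chimeric SCID cDNA-uPA+/+ mice with human hepatocyte liver (≥70% replacement by blood human albumin) and serum HCV RNA >1.0×10^6 copies/mL the week before dosing. Oral gavage for 7 days in 20% HP-β-CD, 50-200 mg/kg QD or BID. Serum sampled pre-dose on days 1, 2, 3, 5 and 7. Real-time PCR; mean change in log10 copies/mL, day 7 vs day 1 pre-dose.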

Series [11] is described as follows: Half life in mouse liver at 50 mg/kg, po. It is filed as ADME, organism-based. The method in brief:
(§4)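 Single oral dose of 50 mg/kg in 20% HP-β-cyclodextrin. Prodrug and triphosphate measured in plasma and liver over time (tlast 6–30 h). Half-life, Cmax, tmax and AUC0-last derived; liver/plasma ratio taken from AUC0-last. Prodrug data pooled from two independent studies.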

In series [12] the test system is Liver. Kind of series: AUC (0 to last) in rat liver at 50 mg/kg, po. The class given is ADME, organism-based. The note with it: in vivo. The method in brief: as §1
For series [13], the system named is Hepatitis C virus. The series can be described thus: Antiviral activity against HCV genotype 1a infected in homozygous cDNA-uPA chimeric SCID mouse bearing humanized hepatocytes assessed as change in HCV RNA level in serum at 200 mg/kg, po qd administered through gavage for 7 days by RT-PCR method. The class given is functional, Hepacivirus hominis, subtype 1a, Hepatocyte. The method, boiled down: as §3

The subject of series [14] is Hepatitis C virus. Kind of series: Antiviral activity against HCV genotype 3a infected in homozygous cDNA-uPA chimeric SCID mouse bearing humanized hepatocytes assessed as change in HCV RNA level in serum at 200 mg/kg, po bid administered through gavage for 7 days by RT-PCR method. The class given is functional, Hepacivirus hominis, Hepatocyte. The method in brief:
as §3

In series [15] the test system is Liver. The series can be described thus: Half life in rat liver assessed as 2'-deoxy-2'-spirooxetane uridine triphosphate at 50 mg/kg, po. The class given is ADME, organism-based. The following applies: in vivo. The method in brief: as §4
Series [16] has as its system Hepatocyte. Kind of series: Prodrug conversion in mouse primary hepatocytes assessed as 2'-deoxy-2'-spirooxetane uridine triphosphate formation measured at 8 hrs by LC-MS/MS analysis. It is filed as ADME, cell-based. The method, boiled down:
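Hepatocyte primary cultures followed over time for triphosphate formation in cell lysates: rat and mouse up to 24 h, human up to 96 h.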

Series [17] relates to Hepatitis C virus. The series can be described thus: Antiviral activity against HCV genotype 1a infected in homozygous cDNA-uPA chimeric SCID mouse bearing humanized hepatocytes assessed as change in HCV RNA level in serum at 100 mg/kg, po bid administered through gavage for 7 days by RT-PCR method. It is filed as functional, Hepacivirus hominis, subtype 1a, Hepatocyte. The method, boiled down:
as §3

The test system of series [18] is Hepatocyte. Kind of series: Prodrug conversion in human primary hepatocytes assessed as 2'-deoxy-2'-spirooxetane uridine triphosphate level per million cells at 2 uM after 4 hrs using radiolabelled compound by LC-MS/MS analysis. The class given is ADME, cell-based. The method, boiled down:
(§5)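 Study A: fresh primary hepatocyte cultures from mouse, rat, dog and human incubated with tritiated prodrug at 2 or 62.5 µM for 4 or 24 h. Triphosphate in cell lysates reported as pmol/million hepatocytes. Duplicate or single measurements.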

In series [19] the test system is Hepatocyte. Kind of series: Drug metabolism in rat primary hepatocyte supernatant assessed as 1-[(4aR,6R,7R,7aR)-2-hydroxy-2-oxidodihydro-4H-spiro[furo[3,2-d][1,3,2]dioxaphosphinine-7,2'-oxetan]-6-yl]pyrimidine-2,4(1H,3H)-dione formation at 2 to 62.5 uM after 4 to 24 hrs using radiolabelled compound by HPLC analysis. The class given is ADME, cell-based. The following applies: hepatocytes. The method, boiled down: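 Fresh primary hepatocyte cultures incubated with tritiated prodrug (5'-[3H]) at 2 and 62.5 µM for 4 and 24 h. Supernatants taken after protein precipitation and profiled by HPLC with radioactivity detection. Cell lysates profiled for metabolites by radio-LC. Cyclic monophosphate also measured by LC/MS/MS.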

The nature of series [20]: Prodrug conversion in dog primary hepatocytes assessed as 2'-deoxy-2'-spirooxetane uridine triphosphate level per million cells at 62.5 uM after 24 hrs using radiolabelled compound by LC-MS/MS analysis. It is filed as ADME, cell-based, Canis lupus familiaris, Hepatocyte. The method in brief: as §5
Series [21] concerns Hepatocyte. Kind of series: Stability in rat primary hepatocyte supernatant assessed as parent compound level at 2 uM after 4 to 24 hrs using radiolabeled compound by HPLC analysis. The class given is ADME, cell-based. The note with it: hepatocytes.
The nature of series [22]: Drug metabolism in dog primary hepatocyte supernatant assessed as 1-[(4aR,6R,7R,7aR)-2-hydroxy-2-oxidodihydro-4H-spiro[furo[3,2-d][1,3,2]dioxaphosphinine-7,2'-oxetan]-6-yl]pyrimidine-2,4(1H,3H)-dione formation at 2 to 62.5 uM after 4 to 24 hrs using radiolabelled compound by HPLC analysis. The class given is ADME, cell-based, Canis lupus familiaris. The note with it: hepatocytes. The method in brief:
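Study A: primary cultured hepatocytes (mouse, rat, dog, human) incubated with 2 or 62.5 µM 5'-[3H]-labelled prodrug for 4 and 24 h. Cell lysates were analysed for triphosphate. Supernatants were protein-precipitated and profiled by HPLC with radioactivity detection. Cyclic monophosphate was also assessed by LC/MS/MS.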

This note sets out measurements from ChEMBL document CHEMBL3826882, “Discovery of 1-((2R,4aR,6R,7R,7aR)-2-Isopropoxy-2-oxidodihydro-4H,6H-spiro[furo[3,2-d][1,3,2]dioxaphosphinine-7,2'-oxetan]-6-yl)pyrimidine-2,4(1H,3H)-dione (JNJ-54257099), a 3'-5'-Cyclic Phosphate Ester Prodrug of 2'-Deoxy-2'-Spirooxetane Uridine Triphosphate Useful for HCV Inhibition” (J Med Chem, 2016).

The half-life is the time in which the quantity being followed falls by half. By Cmax is commonly meant the peak of the concentration-time curve. The term AUC(0-inf) denotes total exposure, with the tail of the curve extrapolated. A low value points to less exposure.

CYP3A4, sequence (P08684 whole entry): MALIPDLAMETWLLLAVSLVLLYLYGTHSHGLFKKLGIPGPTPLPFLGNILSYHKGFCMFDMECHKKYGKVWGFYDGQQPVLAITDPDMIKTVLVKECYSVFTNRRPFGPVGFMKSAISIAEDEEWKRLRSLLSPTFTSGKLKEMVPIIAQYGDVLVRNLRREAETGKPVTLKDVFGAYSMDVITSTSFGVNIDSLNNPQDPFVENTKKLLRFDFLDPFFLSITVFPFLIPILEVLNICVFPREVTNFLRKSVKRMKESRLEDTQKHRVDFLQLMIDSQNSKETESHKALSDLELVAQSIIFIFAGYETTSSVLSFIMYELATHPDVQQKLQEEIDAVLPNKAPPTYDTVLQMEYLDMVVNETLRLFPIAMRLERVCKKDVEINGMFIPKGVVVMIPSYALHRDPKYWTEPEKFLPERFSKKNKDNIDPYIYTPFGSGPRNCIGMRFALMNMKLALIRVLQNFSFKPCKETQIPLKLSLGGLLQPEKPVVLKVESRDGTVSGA

Regarding `CC(C)O[P@@]1(=O)OC[C@H]2O[C@@H](n3ccc(=O)[nH]c3=O)[C@@]3(CCO3)[C@@H]2O1`, the Drug metabolism result with Hepatocyte [1] was “metabolite_notdetected”; in the series on Hepatocyte [3], “metabolite_notdetected”; with Hepatocyte [5] it was “metabolite_notdetected”; in the series on Hepatocyte [6] it was 0.231 pmol; with Hepatocyte [9] it was 0.151 pmol; in the series on Hepatocyte [16], “metabolite_detected”. Moreover, the half-life at 22.7 µM at CYP3A4 was 2.18 h. The molecule further showed a Tlast in the series on Liver [2] of 24 h. For the same molecule, in the series on Liver [4], the AUC is 758393 ng·h/g. Further, the Cmax in the series on Liver [7] was 13633 ng/g. For the same molecule, the AUC(0-inf) in series [8] came out at 29100 ng·h/mL. In addition, the Activity entry with Hepatitis C virus [10] was “Dose-dependent effect”; in the series with Hepatitis C virus [13] it was -0.64; in the series on Hepatitis C virus [14], -1.58; with Hepatitis C virus [17], -1.17. Besides, the half-life in series [11] is 2.1 h. This molecule also showed an AUClast with Liver [12] of 2489 ng·h/g. Besides, the t1/2 with Liver [15] turned out to be 5.8 h.

Take `[3H]C1O[P@](=O)(OC(C)C)O[C@@H]2[C@@H]1O[C@@H](n1ccc(=O)[nH]c1=O)[C@@]21CCO1` (stereo partly drawn): the Drug metabolism in the series with Hepatocyte [18] was 0.023 pmol; in the series with Hepatocyte [19] it was “metabolite_detected”; in series [20] it was 0.11 pmol; in series [22] it was “metabolite_detected”. For the same molecule, the Stability result in the series on Hepatocyte [21] was “Stable”.
